Data set [1] deals with T1, Cholinesterase (Homo sapiens, UniProt P06276). Nature of the data set: Inhibition of BuChE in human liver microsomes. (In general: Liver microsomes are vesicles of endoplasmic reticulum, rich in cytochrome P450 enzymes.)
Data set [2] can be described thus: Selectivity for human BuChe over electric eel AChE type 6S.
Data set [3] concerns the target Acetylcholinesterase (Electrophorus electricus) (UniProt O42275). Description: Inhibition of electric eel AChE type 6S at 100 uM. A digest of the protocol: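 Electric eel AChE (type VI-S) in pH 8.0 phosphate buffer was preincubated for 30 min at 37 °C with test compound added from a 2 mmol MeCN stock. Ellman read-out followed, with final DTNB 0.3 mmol and acetylthiocholine 0.5 mmol.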

For data set [4], the target named is T1, Cholinesterase. Description: Inhibition of BuChE in human liver microsomes assessed as dissociation constant for Michaelis complex formation by enzyme kinetic study. The following applies: Microsome.
The species named for data set [5] is Homo sapiens. Description: Inhibition of human BuChE Y332A mutant assessed as dissociation constant for Michaelis complex formation by enzyme kinetic study. Put shortly:
(§1)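 Wild-type human BuChE (lyophilised, dissolved in pH 8.0 phosphate buffer) or recombinant mutants. Final concentrations: enzyme 0.05 U mL^-1, DTNB 0.3 mmol, butyrylthiocholine 0.5 mmol. Inhibitor at various concentrations was mixed with enzyme at time 0. Aliquots taken at successive times were read at 412 nm over 30 s, in at least two wells each. k_obs came from a first-order fit, and K_c from a nonlinear fit of k_obs against inhibitor concentration.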

A short description of data set [6]: Inhibition of human BuChE D70G mutant assessed as dissociation constant for Michaelis complex formation by enzyme kinetic study. Put shortly:
as §1

The species named for data set [7] is Homo sapiens. Nature of the data set: Inhibition of human BuChE D70G/Y332A mutant assessed as dissociation constant for Michaelis complex formation by enzyme kinetic study. A digest of the protocol:
as §1

Data set [8] has as its system Plasma. Nature of the data set: Metabolic stability in 33% mouse plasma assessed as compound hydrolysis after 1 hr by HPLC. Format: ADME, cell-free. A digest of the protocol: (§2)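 The ester (1 × 10^-4 M) was incubated in human plasma solution (33-50%), mouse plasma (33%) or mouse liver homogenate. Remaining intact ester was measured by HPLC as a function of time over 1 h.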

For data set [9], the target named is Acetylcholinesterase (Homo sapiens) (UniProt P22303). Description: Inhibition of human erythrocyte AChE at 100 uM.
The target of data set [10] is T2, Cocaine esterase (Homo sapiens, UniProt O00748).
T2 sequence (O00748 whole entry): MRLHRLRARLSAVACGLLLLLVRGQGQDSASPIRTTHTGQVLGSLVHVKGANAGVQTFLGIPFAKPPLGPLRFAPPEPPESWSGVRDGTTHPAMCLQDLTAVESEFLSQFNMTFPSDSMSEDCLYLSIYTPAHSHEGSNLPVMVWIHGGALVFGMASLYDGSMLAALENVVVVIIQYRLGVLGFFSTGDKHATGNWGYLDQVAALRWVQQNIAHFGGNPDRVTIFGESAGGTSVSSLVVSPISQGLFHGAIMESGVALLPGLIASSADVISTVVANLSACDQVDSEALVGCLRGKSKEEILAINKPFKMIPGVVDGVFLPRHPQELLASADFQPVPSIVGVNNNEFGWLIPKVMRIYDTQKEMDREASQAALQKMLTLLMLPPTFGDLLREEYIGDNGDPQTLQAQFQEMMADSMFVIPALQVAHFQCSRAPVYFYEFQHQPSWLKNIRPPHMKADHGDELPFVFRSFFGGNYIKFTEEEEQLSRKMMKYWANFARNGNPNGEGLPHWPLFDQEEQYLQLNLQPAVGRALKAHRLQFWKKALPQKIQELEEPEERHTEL
Nature of the data set: Inhibition of human CES2-mediated pNPA substrate turnover. Put shortly: (§3)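 Source: pooled human liver microsomes (CES1) or human intestinal microsomes (CES2). The microsomes were preincubated with inhibitor at 50 nM-200 μM in 50 mM Tris-HCl pH 7.4 for 30 min at 37 °C. Substrate was pNPA at 3 mM final. p-Nitrophenol release was read at 405 nm. Rates were corrected for spontaneous-hydrolysis blanks, with four independent measurements per concentration. IC50 came from nonlinear sigmoidal curve fit.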

Data set [11] deals with Plasma. Description: Metabolic stability in 33% human plasma assessed as compound hydrolysis after 1 hr by HPLC. The data set is classed as ADME, cell-free. A digest of the protocol: as §2
Data set [12] has as its target T3, Liver carboxylesterase 1 (Homo sapiens, UniProt P23141).
T3 sequence (P23141 whole entry): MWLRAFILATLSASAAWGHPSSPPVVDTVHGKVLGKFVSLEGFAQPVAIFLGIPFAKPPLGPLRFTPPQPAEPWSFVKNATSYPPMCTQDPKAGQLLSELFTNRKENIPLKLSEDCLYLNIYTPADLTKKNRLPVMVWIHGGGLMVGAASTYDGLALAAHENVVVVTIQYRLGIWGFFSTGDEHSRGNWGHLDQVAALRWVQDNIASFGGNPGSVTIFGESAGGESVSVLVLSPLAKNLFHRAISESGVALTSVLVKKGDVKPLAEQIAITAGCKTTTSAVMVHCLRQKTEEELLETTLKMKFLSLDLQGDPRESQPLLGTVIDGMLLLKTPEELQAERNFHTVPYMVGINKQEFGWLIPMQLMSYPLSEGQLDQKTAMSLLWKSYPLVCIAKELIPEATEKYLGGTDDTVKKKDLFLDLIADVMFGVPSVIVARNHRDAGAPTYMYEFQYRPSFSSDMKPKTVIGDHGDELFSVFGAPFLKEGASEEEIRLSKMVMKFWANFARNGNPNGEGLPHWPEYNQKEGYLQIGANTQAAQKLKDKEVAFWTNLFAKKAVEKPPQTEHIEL
Nature of the data set: Inhibition of human CES1-mediated pNPA substrate turnover. A digest of the protocol:
as §3

The species named for data set [13] is Homo sapiens. Description: Selectivity for human BuChe over human CES2.
The test system of data set [14] is Liver. Nature of the data set: Metabolic stability in 33% mouse liver homogenate assessed as compound hydrolysis after 1 hr by HPLC. The data set is classed as ADME, tissue-based. The following applies: tissue homogenate. Put shortly: as §2

Sequence of Acetylcholinesterase (Electrophorus electricus) (O42275 24-633 limits assumed): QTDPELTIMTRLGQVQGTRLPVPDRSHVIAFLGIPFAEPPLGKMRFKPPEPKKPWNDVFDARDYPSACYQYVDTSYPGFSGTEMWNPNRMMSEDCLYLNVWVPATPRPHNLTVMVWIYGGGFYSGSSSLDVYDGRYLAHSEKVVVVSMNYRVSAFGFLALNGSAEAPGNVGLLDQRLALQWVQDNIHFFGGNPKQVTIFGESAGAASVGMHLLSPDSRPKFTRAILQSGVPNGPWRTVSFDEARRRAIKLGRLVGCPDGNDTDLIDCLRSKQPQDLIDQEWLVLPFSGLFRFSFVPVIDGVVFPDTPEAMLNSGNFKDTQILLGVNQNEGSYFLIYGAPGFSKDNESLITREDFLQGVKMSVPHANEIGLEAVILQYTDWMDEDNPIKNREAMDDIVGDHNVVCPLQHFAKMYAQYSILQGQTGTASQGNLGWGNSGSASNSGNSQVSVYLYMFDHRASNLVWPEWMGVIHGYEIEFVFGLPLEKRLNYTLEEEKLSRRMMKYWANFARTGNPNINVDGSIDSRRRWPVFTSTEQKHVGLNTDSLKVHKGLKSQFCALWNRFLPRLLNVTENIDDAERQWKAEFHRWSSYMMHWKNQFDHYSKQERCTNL
T1 sequence (P06276 whole entry): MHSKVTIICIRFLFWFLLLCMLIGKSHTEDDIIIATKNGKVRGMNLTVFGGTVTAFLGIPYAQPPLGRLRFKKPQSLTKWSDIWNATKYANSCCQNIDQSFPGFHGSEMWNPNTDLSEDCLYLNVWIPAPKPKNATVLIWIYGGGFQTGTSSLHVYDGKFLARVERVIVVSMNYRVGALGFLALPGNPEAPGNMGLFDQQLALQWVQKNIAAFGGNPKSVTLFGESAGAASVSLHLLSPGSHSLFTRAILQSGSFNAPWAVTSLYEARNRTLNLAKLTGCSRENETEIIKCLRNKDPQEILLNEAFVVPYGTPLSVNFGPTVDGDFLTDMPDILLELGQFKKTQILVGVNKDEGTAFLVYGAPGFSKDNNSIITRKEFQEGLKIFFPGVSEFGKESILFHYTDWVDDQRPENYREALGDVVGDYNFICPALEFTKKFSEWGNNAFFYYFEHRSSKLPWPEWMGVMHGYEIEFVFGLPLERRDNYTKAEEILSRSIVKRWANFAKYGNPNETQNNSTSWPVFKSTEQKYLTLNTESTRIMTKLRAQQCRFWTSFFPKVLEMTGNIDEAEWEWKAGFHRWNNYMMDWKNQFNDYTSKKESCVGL
Sequence of Acetylcholinesterase (Homo sapiens) (P22303 whole entry): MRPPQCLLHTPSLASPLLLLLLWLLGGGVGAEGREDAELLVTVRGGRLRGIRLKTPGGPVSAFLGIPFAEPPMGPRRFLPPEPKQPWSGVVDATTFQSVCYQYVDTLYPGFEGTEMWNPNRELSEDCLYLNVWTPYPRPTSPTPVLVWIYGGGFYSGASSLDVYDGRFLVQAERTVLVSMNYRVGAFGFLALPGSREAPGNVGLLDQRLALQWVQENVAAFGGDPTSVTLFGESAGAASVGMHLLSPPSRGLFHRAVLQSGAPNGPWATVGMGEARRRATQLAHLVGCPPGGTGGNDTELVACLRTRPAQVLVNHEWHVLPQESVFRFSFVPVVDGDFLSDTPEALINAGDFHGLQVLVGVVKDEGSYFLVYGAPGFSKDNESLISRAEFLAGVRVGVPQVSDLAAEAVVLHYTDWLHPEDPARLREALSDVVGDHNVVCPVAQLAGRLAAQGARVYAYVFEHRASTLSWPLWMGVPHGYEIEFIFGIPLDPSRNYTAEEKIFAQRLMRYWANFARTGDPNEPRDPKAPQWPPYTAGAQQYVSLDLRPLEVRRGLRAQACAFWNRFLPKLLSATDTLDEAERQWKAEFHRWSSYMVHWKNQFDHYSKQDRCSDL

`Cc1ccccc1C(=O)O[C@@H]1CO[C@H]2[C@@H]1OC[C@@H]2OC(=O)NCc1ccccc1`: in data set [1], the half-inhibitory concentration (IC50) (in general, the midpoint of a concentration-inhibition curve) is 1.2 nM. Further, the Ratio in data set [2] was greater than 83300. The inhibition (commonly how much of the control response was suppressed) in [3] was found to be 26%. In [4], the Activity amounted to 0.248 µM.

Molecule `O=C(NCc1ccccc1)O[C@H]1CO[C@H]2[C@@H]1OC[C@H]2OC(=O)c1ccc(O)cc1` came in with an IC50 in [1] of 323 nM. For the same molecule, the Ratio in [2] was greater than 309. Moreover, the inhibition in data set [3] was 0%.

As for `O=C(NCc1ccccc1)O[C@H]1CO[C@H]2[C@@H]1OC[C@H]2O`, the Activity in data set [4] was 18.7 µM.

For `O=C(O[C@@H]1CO[C@H]2[C@@H]1OC[C@@H]2OC(=O)N1CCOCC1)c1ccccc1O`, the IC50 in data set [1] came to 1060 nM. Besides, the Ratio in [2] was greater than 95. The molecule further yielded an inhibition in data set [3] of 12%.

For `CCCCNC(=O)O[C@H]1CO[C@H]2[C@@H]1OC[C@H]2OC(=O)c1ccccc1`, in data set [1], half-maximal inhibition (IC50) required 72 nM. Also, the Activity in data set [5] was 1.3 µM; in data set [6], 2.7 µM; in [7], 5.3 µM; in [4] it was 2.57 µM.

In data set [1], `Nc1ccccc1C(=O)O[C@@H]1CO[C@H]2[C@@H]1OC[C@@H]2OC(=O)NCc1ccccc1` showed an IC50 of 27 nM. The Ratio in data set [2] is greater than 3700. For the same molecule, the inhibition in data set [3] came to 0%.

As for `CN(C)C(=O)O[C@H]1CO[C@H]2[C@@H]1OC[C@H]2OC(=O)c1ccccc1O`, half-maximal inhibition in data set [1] (IC50) was put at 6.4 nM. Besides, in data set [2], the Ratio is greater than 15600. For the same molecule, the inhibition in [3] was determined as 0%.

Molecule `O=Nc1ccccc1C(=O)O[C@@H]1CO[C@H]2[C@@H]1OC[C@@H]2OC(=O)NCc1ccccc1` displayed an IC50 in data set [1] of 39 nM. Besides, the Ratio in data set [2] is greater than 2560. Besides, the inhibition in data set [3] is 0%.

As for `O=C(NCc1ccccc1)O[C@H]1CO[C@H]2[C@@H]1OC[C@H]2OC(=O)c1cccnc1`, the Activity in [4] was 1.9 µM.

Consider `O=C(NCc1ccccc1)O[C@H]1CO[C@H]2[C@@H]1OC[C@H]2OC(=O)c1ccccc1`, for which the Activity in data set [5] was found to be 1.5 µM; in data set [6] it was 2.4 µM; in [7] it was 6.4 µM.

With `O=C(NCc1ccccc1)O[C@H]1CO[C@H]2[C@@H]1OC[C@H]2OC(=O)c1ccccc1[N+](=O)[O-]`, the IC50 in [1] stood at 18 nM. For the same molecule, the Ratio in data set [2] is greater than 5560. Also, in data set [3], the inhibition is 0%.

In data set [1], `O=C(NCc1ccccc1)O[C@H]1CO[C@H]2[C@@H]1OC[C@H]2OC(=O)c1cccc([N+](=O)[O-])c1` returned an IC50 of 32 nM. The Ratio in [2] was greater than 3120. In [3], this molecule gave an inhibition of 0%.

In data set [1], `Nc1cccc(C(=O)O[C@@H]2CO[C@H]3[C@@H]2OC[C@@H]3OC(=O)NCc2ccccc2)c1` returned an IC50 of 86 nM. Also, the Ratio in data set [2] is greater than 1170. This molecule gave an inhibition in data set [3] of 0%.

In the case of `Nc1ccc(C(=O)O[C@@H]2CO[C@H]3[C@@H]2OC[C@@H]3OC(=O)NCc2ccccc2)cc1`, the IC50 in data set [1] amounted to 297 nM. Besides, in data set [2], the Ratio was found to be 336. In addition, the inhibition in data set [3] turned out to be 33%.

`CCN(CC)C(=O)O[C@H]1CO[C@H]2[C@@H]1OC[C@H]2OC(=O)c1ccccc1O`: the IC50 in data set [1] stood at 2610 nM. Moreover, the Ratio in [2] was greater than 38. In data set [3], this molecule yielded an inhibition of 0%.

Take `O=C(NCc1ccccc1)O[C@H]1CO[C@H]2[C@@H]1OC[C@H]2OC(=O)c1ccc(-c2ccccc2)cc1`: the Activity in [4] is 0.4 µM.

For the molecule `CCNC(=O)O[C@H]1CO[C@H]2[C@@H]1OC[C@H]2OC(=O)c1ccccc1O`, half-maximal inhibition in data set [1] (IC50) required 9.6 nM. For the same molecule, the Activity was 0.42 µM in [5], 0.32 µM in data set [6], 2.26 µM in data set [7] and 0.075 µM in data set [4]. In addition, in data set [2], the Ratio was greater than 10400. The same molecule had an inhibition in [3] of 16%.

As to `O=C(NCc1ccccc1)O[C@H]1CO[C@H]2[C@@H]1OC[C@H]2OC(=O)c1ccc([N+](=O)[O-])cc1`, the IC50 in data set [1] worked out at 117 nM. Also, in data set [2], the Ratio is greater than 854. In data set [3], this molecule gave an inhibition of 27%.

Molecule `O=C(NCc1ccccc1)O[C@H]1CO[C@H]2[C@@H]1OC[C@H]2OC(=O)c1cccc(O)c1` displayed an IC50 in data set [1] of 16 nM. For the same molecule, the Ratio in data set [2] was greater than 6250. The molecule also displayed an inhibition in data set [3] of 0%.

On to `O=C(NCc1ccccc1)O[C@H]1CO[C@H]2[C@@H]1OC[C@H]2OC(=O)c1ccccc1O`, for which the IC50 in data set [1] is 0.15 nM; in data set [10], 3420 nM. For the same molecule, the Activity in data set [5] is 0.05 µM; in [6], 0.067 µM; in data set [12] it was “Not Active”; in [7], 0.445 µM; in [4] it was 0.01 µM. Besides, the Ratio in data set [2] was greater than 660000. Moreover, the Stability result in data set [8], in data set [11] and in data set [14] was “Stable” throughout. Besides, the inhibition in data set [9] worked out at 52%; in data set [3], 47%. Moreover, the Ratio IC50 in data set [13] worked out at 22800.

Values taken from ChEMBL document CHEMBL1156822, “Isosorbide-2-benzyl carbamate-5-salicylate, a peripheral anionic site binding subnanomolar selective butyrylcholinesterase inhibitor” (J Med Chem, 2010).
